Experimental data from ChEMBL document CHEMBL2375276, “Antibacterial oxazolidinone analogues having a N-hydroxyacetyl-substituted seven-membered [1,2,5]triazepane or [1,2,5]oxadiazepane C-ring unit” (Eur J Med Chem, 2013).
Converted amounts (≈) assume the structure as drawn.

What was measured:
Staphylococcus aureus [1] = test: Ratio of linezolid ED50 to compound ED50 for methicillin-resistant Staphylococcus aureus SR3637 infected in po dosed JCL/ICR mouse systemic infection model; assay type: functional
Outline: (§1)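 Five-week-old male JCL/ICR mice (20–25 g), five per group, infected intraperitoneally with 0.5 or 1.0 mL bacterial suspension (about 100 times the 50% lethal dose). Test and reference compounds given intravenously or orally 1 h after infection. Mortality followed over 7 days; ED50 with 95% confidence limits by the logit method.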

MAO-B = target: T1, MAO-B (Rattus norvegicus, UniProt P19643); test: Inhibition of MAO-B in rat forebrain using [14C]PEA as substrate at 30 uM incubated for 20 mins prior to substrate addition measured after 10 mins by liquid scintillation counting analysis relative to control; assay type: tissue-based; conditions: probe [14C]PEA
T1 sequence (P19643 whole entry): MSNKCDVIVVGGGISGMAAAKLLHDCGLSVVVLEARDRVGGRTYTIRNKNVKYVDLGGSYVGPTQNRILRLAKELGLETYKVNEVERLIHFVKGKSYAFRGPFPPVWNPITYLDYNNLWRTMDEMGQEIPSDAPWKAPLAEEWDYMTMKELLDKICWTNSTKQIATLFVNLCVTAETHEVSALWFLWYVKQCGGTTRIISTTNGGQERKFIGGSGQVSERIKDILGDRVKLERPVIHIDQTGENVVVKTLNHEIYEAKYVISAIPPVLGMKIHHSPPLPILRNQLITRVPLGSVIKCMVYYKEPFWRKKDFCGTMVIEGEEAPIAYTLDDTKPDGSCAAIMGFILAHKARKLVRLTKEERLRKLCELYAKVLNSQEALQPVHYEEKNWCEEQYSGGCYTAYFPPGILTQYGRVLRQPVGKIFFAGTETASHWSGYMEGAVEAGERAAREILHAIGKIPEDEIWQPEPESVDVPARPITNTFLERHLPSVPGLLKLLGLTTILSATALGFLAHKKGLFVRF

Moraxella catarrhalis = test: Antibacterial activity against Moraxella catarrhalis SR26840 clinical isolate assessed as growth inhibition by CLSI broth microdilution method; assay type: functional
Outline: (§2)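 MIC by CLSI broth microdilution in cation-adjusted Mueller-Hinton broth; S. pneumoniae medium supplemented with 5% lysed horse blood.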

Cytochrome P450 2D6 = Cytochrome P450 2D6 (Homo sapiens, UniProt P10635); test: Inhibition of human CYP2D6 assessed as dextromethorphan O-demethylation after 20 mins by LC/MS/MS analysis; assay type: ADME
Cytochrome P450 2D6, sequence (P10635 whole entry): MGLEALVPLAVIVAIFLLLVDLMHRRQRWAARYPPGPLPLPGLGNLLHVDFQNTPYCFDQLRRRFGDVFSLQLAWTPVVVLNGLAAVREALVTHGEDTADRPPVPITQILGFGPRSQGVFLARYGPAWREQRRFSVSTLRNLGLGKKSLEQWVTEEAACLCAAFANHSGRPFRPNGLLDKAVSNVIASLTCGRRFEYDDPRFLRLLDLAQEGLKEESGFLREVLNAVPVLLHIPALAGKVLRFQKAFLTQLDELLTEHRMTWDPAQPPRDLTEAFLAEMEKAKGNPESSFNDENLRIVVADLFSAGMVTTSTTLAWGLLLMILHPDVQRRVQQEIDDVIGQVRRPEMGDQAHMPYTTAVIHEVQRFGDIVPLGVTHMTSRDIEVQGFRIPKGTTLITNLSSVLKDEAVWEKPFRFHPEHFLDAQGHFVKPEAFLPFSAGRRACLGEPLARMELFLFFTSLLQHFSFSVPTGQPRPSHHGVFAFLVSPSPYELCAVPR
Outline: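 Human liver microsomes (0.2 mg protein/mL) with 1 mM NADPH in 50 mM HEPES pH 7.4, 10 mM MgCl2, 0.1 mM EDTA. After centrifugation, supernatant metabolite measured by LC/MS/MS. Standard curve from authentic metabolite cocktail added to unincubated reaction mix.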

Staphylococcus aureus [2] = test: Antibacterial activity against methicillin-resistant Staphylococcus aureus SR3637 infected in JCL/ICR mouse systemic infection model assessed as mortality administered as iv measured over 7 days; assay type: functional; conditions: 168 h
Outline: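 Five-week-old male JCL/ICR mice (20–25 g), five per group. Infected intraperitoneally with 0.5 or 1.0 mL bacterial suspension (about 100× LD50). Intravenous dosing 1 h post-infection. Mortality followed 7 days; ED50 with 95% confidence limits by logit method.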

Enterococcus faecalis [3] = test: Ratio of linezolid MIC to compound MIC for Enterococcus faecalis SR1004 clinical isolate; assay type: functional
Streptococcus pneumoniae = test: Ratio of eperezolid MIC to compound MIC for Streptococcus pneumoniae SR26207 clinical isolate; assay type: functional
Enterococcus faecalis [4] = test: Antibacterial activity against Enterococcus faecalis SR1004 clinical isolate assessed as growth inhibition by CLSI broth microdilution method; assay type: functional; outline: as §2
Staphylococcus aureus [5] = test: Ratio of linezolid ED50 to compound ED50 for methicillin-resistant Staphylococcus aureus SR3637 infected in iv dosed JCL/ICR mouse systemic infection model; assay type: functional; outline: as §1

Row | Compound | Ratio ED50 (Staphylococcus aureus [1]) | inhibition at 10 min, 30 µM (MAO-B) | MIC (Moraxella catarrhalis) | IC50 (Cytochrome P450 2D6) | ED50 (Staphylococcus aureus [2]) | Ratio (Enterococcus faecalis [3]) | Ratio (Streptococcus pneumoniae) | MIC (Enterococcus faecalis [4]) | Ratio ED50 (Staphylococcus aureus [5])
1 | COC(=S)NC[C@H]1CN(c2ccc(N3CCNN(C(=O)CO)CC3)c(F)c2)C(=O)O1 | 2 | 10.1% | 2 µg/mL (≈ 4.53 µM) | > 20 µM | 0.94 mg/kg | 4 | 4 | 0.5 µg/mL (≈ 1.13 µM) | 3
2 | COC(=S)NC[C@H]1CN(c2cc(F)c(N3CCNN(C(=O)CO)CC3)c(F)c2)C(=O)O1 |  | 10.6% | 1 µg/mL (≈ 2.18 µM) | > 20 µM | 0.77 mg/kg | 4 | 4 | 0.25 µg/mL (≈ 0.544 µM) | 
